Experimental findings from ChEMBL document CHEMBL3596101, “The Mechanism of Ca(2+) Movement in the Involvement of Baicalein-Induced Cytotoxicity in ZR-75-1 Human Breast Cancer Cells” (J Nat Prod, 2015) are described below.

Molecules are shown by their SMILES. The source made the active and inactive calls. The calls are words filed in the database; no cut-off is given here.

What is called EC50 is the concentration at which the effect is half-maximal.

In assay [1] the test system is ZR-75-1. Description: Increase in intracellular Ca2+ level in human ZR-75-1 cells at 40 uM treated for 25 secs by fura-2-AM dye-based spectrofluorophotometric analysis in presence of Ca2+-free medium (reference value: 50 +/- 2 nM). Type of assay: functional. The gist of the method:
(§1)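 Fura-2-loaded ZR-75-1 cells (0.5 million per 1 mL, stirred, 25 °C) in Ca2+-containing or Ca2+-free medium. Compound added at 25 s. 340/380 nm excitation, 510 nm emission at 1 s intervals, calibrated to nM. Concentration-response from baseline-subtracted area under curve (25–250 s) as % of 50 μM response in Ca2+ medium. EC50 from Hill fit. Three experiments.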

For assay [2], the system named is ZR-75-1. Description: Induction of apoptosis in human ZR-75-1 cells assessed as early apoptotic cells at 30 uM after 24 hrs by annexin V-FITC/propidium iodide staining-based flow cytometric analysis (reference value: 6.84%). Type of assay: functional. In outline: (§2)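 ZR-75-1 cells exposed to 20–40 μM compound for 24 h, with 5 μM BAPTA-AM or NAC added first where indicated. Cells stained with Alexa Fluor 488 annexin V/PI for 15 min, at least 20000 cells analysed by flow cytometry (488 nm excitation, 530/575 nm filters). Early = annexin V+/PI−, late = annexin V+/PI+. Three independent biological replicates.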
Background: In flow cytometry, cells or beads pass a laser one at a time.

The test system of assay [3] is ZR-75-1. Briefly: Increase in intracellular Ca2+ level in human ZR-75-1 cells at 40 uM measured every 150 secs by fura-2-AM dye-based spectrofluorophotometric analysis in presence of Ca2+ free medium with PKC inhibitor GF109203X. Format: functional, cell-based. The gist of the method:
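In Ca2+-free medium, GF109203X (2 μM) was added 1 min before 40 μM compound to fura-2-loaded ZR-75-1 cells in a 25 °C cuvette. Response = net area under curve as % of compound alone. Three experiments.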

For assay [4], the system named is ZR-75-1. Description: Induction of apoptosis in human ZR-75-1 cells assessed as late apoptotic cells at 30 uM after 24 hrs by annexin V-FITC/propidium iodide staining-based flow cytometric analysis (reference value: 2.53%). Type of assay: functional. The gist of the method: as §2
The subject of assay [5] is ZR-75-1. Description: Increase in intracellular Ca2+ level in human ZR-75-1 cells at 40 uM by fura-2-AM dye-based spectrofluorophotometric analysis in presence of Ca2+ containing medium with Ca2+ chelator BAPTA-AM. Format: functional, cell-based. The gist of the method:
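Fura-2-loaded ZR-75-1 cells treated with 5 μM BAPTA-AM, then 40 μM compound in Ca2+-containing medium (2 mM CaCl2, pH 7.4). Ratio fluorescence 340/380 nm excitation, 510 nm emission, 25 °C cuvette.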

Assay [6] has as its system ZR-75-1. Briefly: Induction of apoptosis in human ZR-75-1 cells assessed as early apoptotic cells at 40 uM after 24 hrs by annexin V-FITC/propidium iodide staining-based flow cytometric analysis (reference value: 6.84%). Type of assay: functional. In outline:
as §2

For assay [7], the system named is ZR-75-1. Description: Induction of reactive oxygen species production in human ZR-75-1 cells at 20 uM after 24 hrs by DCFH-DA probe-based flow cytometric analysis (reference value: 3.623%). Type of assay: functional. The gist of the method:
(§3)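 ZR-75-1 cells treated with 20–40 μM compound for 24 h, with 5 μM BAPTA-AM added first where indicated. Cells suspended at 1 × 10^6/mL, loaded with 10 μM DCFH-DA for 30 min at 37 °C. DCF read by flow cytometry (488 nm excitation, 530/30 nm filter, 10000 cells). % H2O2-positive (M1) after subtracting the baseline without probe. Three experiments.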

The test system of assay [8] is ZR-75-1. Description: Increase in intracellular Ca2+ level in human ZR-75-1 cells at 40 uM measured every 150 secs by fura-2-AM dye-based spectrofluorophotometric analysis in presence of Ca2+ containing medium with store-operated Ca2+ channel blocker 2-APB. Type of assay: functional, cell-based. The gist of the method:
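In Ca2+-containing medium (2 mM CaCl2), 2-APB (30 μM) or GF109203X (2 μM) was added 1 min before 40 μM compound to fura-2-loaded ZR-75-1 cells at 25 °C. Response = net area under curve over a 150 s interval, as % of compound alone. Mean ± SEM, n=3.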

Assay [9] relates to ZR-75-1. Briefly: Induction of apoptosis in human ZR-75-1 cells assessed as activation of caspase-3 at 20 to 40 uM preincubated for 24 hrs followed by Ca2+ chelator BAPTA-AM addition by Western immunoblot analysis. Format: functional, cell-based. In outline:
(§4)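 Confluent ZR-75-1 cells (3 × 10^6/dish) treated with 20, 30 or 40 μM compound for 24 h. Where used, 5 μM BAPTA-AM or 5 μM NAC was added before the compound. About 50 μg lysate protein run on 10% SDS-PAGE, transferred to PVDF, probed for cleaved caspase-9/-3 and β-actin, chemiluminescence. Densitometry normalized to β-actin. Three experiments.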
Background: A western blot detects proteins with antibodies after separation by electrophoresis.

In assay [10] the test system is ZR-75-1. Briefly: Induction of apoptosis in human ZR-75-1 cells assessed as late apoptotic cells at 20 uM after 24 hrs by annexin V-FITC/propidium iodide staining-based flow cytometric analysis (reference value: 2.53%). Type of assay: functional. The gist of the method:
as §2

Assay [11] relates to ZR-75-1. Briefly: Induction of apoptosis in human ZR-75-1 cells assessed as activation of caspase-9 at 20 to 40 uM preincubated for 24 hrs followed by antioxidant N-Acetylcysteine addition by Western immunoblot analysis. Format: functional, cell-based. In outline: as §4
Assay [12] relates to ZR-75-1. Briefly: Induction of luminal endoplasmic reticulum Ca2+ increases in human ZR-75-1 cells assessed as ratio of Ca2+ level at 40 uM by Mag-fura-2 dye-based fluorescence assay (reference value: 0.67 +/- 0.02). Format: functional. The gist of the method:
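ZR-75-1 cells loaded with 2 μM Mag-fura-2-AM for 45 min at 37 °C, permeabilized 2 min with […] digitonin in high-K+ intracellular buffer (pH 7.2). Perfused with 0.2 mM Mg-ATP, free Ca2+ clamped at 170 nM. Ratio calibrated with ionomycin plus Ca2+ or EGTA, Kd 53 μM. Control versus 40 μM compound.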

Assay [13] concerns ZR-75-1. Briefly: Increase in intracellular Ca2+ level in human ZR-75-1 cells treated for 25 secs by fura-2-AM dye-based spectrofluorophotometric analysis in presence of Ca2+-free medium. Type of assay: functional, cell-based. The gist of the method:
as §1

Assay [14] has as its system ZR-75-1. Description: Inhibition of endoplasmic reticulum Ca2+ pump inhibitor thapsigargin-induced intracellular Ca2+ increase in human ZR-75-1 cells at 40 uM pretreated with compound followed by thapsigargin induction in presence of Ca2+ free medium. Format: functional, cell-based. The gist of the method:
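ZR-75-1 cells loaded with 2 μM fura-2-AM for 30 min at 25 °C, then suspended in Ca2+-free medium (pH 7.4; 0.3 mM EGTA, 3 mM MgCl2). Stirred cuvette at 25 °C. Thapsigargin (1 μM) or BHQ (50 μM) given before or after 40 μM compound. Excitation 340/380 nm, emission 510 nm, read at 1 s intervals. [Ca2+]i calibrated with Triton X-100/CaCl2 then EGTA.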

Assay [15] concerns ZR-75-1. Description: Induction of cell death in human ZR-75-1 cells at 20 to 50 uM after 24 hrs by WST-1 assay in presence of antioxidant N-Acetylcysteine. Type of assay: functional, cell-based. The gist of the method:
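WST-1 viability assay in ZR-75-1 cells: 5 μM NAC added, then 20–50 μM compound in NAC-containing medium for 24 h. A450 read after 30 min WST-1 incubation and expressed as % of control. Mean ± SEM of three experiments.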
A general note: Formazan colour is commonly taken as a measure of viable cells.

The test system of assay [16] is ZR-75-1. Briefly: Induction of reactive oxygen species production in human ZR-75-1 cells after 24 hrs by DCFH-DA probe-based flow cytometric analysis. Type of assay: functional, cell-based. In outline:
as §3

Consider `O=c1cc(-c2ccccc2)oc2cc(O)c(O)c(O)c12` [BAICALEIN], for which the Activity in [1] was 103 nM; in assay [2], 50.72%; in assay [4], 1.96%; in assay [6], 55.96%; in [7], 22.707%; in [10] it was 2.36%. For the same compound, in [16], the Activity result is “Dose-dependent effect”. Moreover, the result in [3], in [5], in assay [8], in [9], in assay [11] and in assay [15] was inactive. Also, the Ratio in assay [12] was 0.875. Besides, the EC50 in assay [13] stood at 35 µM. For the same compound, the inhibition result in assay [14] is “Active”.
